In brackets after ≈: the same amount, converted by molar mass.
The compounds below were run on Talaromyces marneffei (assay: Antifungal activity against Penicillium marneffei). Details: not given.
Type: functional
In short: (§1)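 Agar-well diffusion on Sabouraud agar at pH 5.7. Plates were lawned with a saline spore suspension (one loopful in 3 ml), decanted and dried 1 h at 37 °C. Compounds in DMSO went into punched wells, with a DMSO solvent control. Plates were run in triplicate and kept at 37 °C for 3-4 days, with inhibition-zone diameter as read-out.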

Structure (SMILES)	inhibition zone (IZ) [mm]
CS(=O)(=O)c1ccc(OCc2nnc3sc(-c4cccc(Cl)c4)nn23)cc1	<10
CS(=O)(=O)c1ccc(OCc2nnc3sc(-c4ccccc4Cl)nn23)cc1	<10
CSc1ccc(OCc2nnc3n2N=C(c2ccc(Cl)cc2)CS3)cc1	16
CCSc1ccc(OCc2nnc3sc(-c4ccccc4O)nn23)cc1	<10

Same assay, conditions: Talaromyces marneffei

MIC [µg/mL]	Structure (SMILES)
25 (≈ 59.4 µM)	CS(=O)(=O)c1ccc(OCc2nnc3sc(-c4cccc(Cl)c4)nn23)cc1
25 (≈ 59.4 µM)	CS(=O)(=O)c1ccc(OCc2nnc3sc(-c4ccccc4Cl)nn23)cc1
6.25 (≈ 15.5 µM)	CSc1ccc(OCc2nnc3n2N=C(c2ccc(Cl)cc2)CS3)cc1
25 (≈ 65 µM)	CCSc1ccc(OCc2nnc3sc(-c4ccccc4O)nn23)cc1

Each compound was assayed on Aspergillus fumigatus (assay: Antifungal activity against Aspergillus fumigatus NCIM 902). Details: not given.
Type: functional

Structure (SMILES)	inhibition zone (IZ) [mm]
CS(=O)(=O)c1ccc(OCc2nnc3sc(-c4cccc(Cl)c4)nn23)cc1	11
CS(=O)(=O)c1ccc(OCc2nnc3sc(-c4ccccc4Cl)nn23)cc1	11
CSc1ccc(OCc2nnc3n2N=C(c2ccc(Cl)cc2)CS3)cc1	16
CCSc1ccc(OCc2nnc3sc(-c4ccccc4O)nn23)cc1	<10

Same assay, conditions: Aspergillus fumigatus, NCIM 902

MIC [µg/mL]	Structure (SMILES)
12.5 (≈ 29.7 µM)	CS(=O)(=O)c1ccc(OCc2nnc3sc(-c4cccc(Cl)c4)nn23)cc1
12.5 (≈ 29.7 µM)	CS(=O)(=O)c1ccc(OCc2nnc3sc(-c4ccccc4Cl)nn23)cc1
6.25 (≈ 15.5 µM)	CSc1ccc(OCc2nnc3n2N=C(c2ccc(Cl)cc2)CS3)cc1
25 (≈ 65 µM)	CCSc1ccc(OCc2nnc3sc(-c4ccccc4O)nn23)cc1

Each compound was assayed on Staphylococcus aureus (assay: Antibacterial activity against Staphylococcus aureus ATCC 25923). Details: not given.
Type: functional
In short: (§2)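 MIC by serial dilution in Mueller-Hinton broth tubes, pH adjusted to 5.0 with phosphate buffer. A standardized bacterial suspension was inoculated and incubated 16-18 h at 37 °C, and MIC was read as the lowest concentration with no visible growth. Zones were also measured in agar wells on seeded plates, with compounds in DMSO and a DMSO control, triplicate plates, 37 °C for 3-4 days.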

Structure (SMILES)	inhibition zone (IZ) [mm]
CS(=O)(=O)c1ccc(OCc2nnc3sc(-c4cccc(Cl)c4)nn23)cc1	11
CS(=O)(=O)c1ccc(OCc2nnc3sc(-c4ccccc4Cl)nn23)cc1	11
CSc1ccc(OCc2nnc3n2N=C(c2ccc(Cl)cc2)CS3)cc1	16
CCSc1ccc(OCc2nnc3sc(-c4ccccc4O)nn23)cc1	<10

Same assay, conditions: Staphylococcus aureus, ATCC 25923

MIC [µg/mL]	Structure (SMILES)
12.5 (≈ 29.7 µM)	CS(=O)(=O)c1ccc(OCc2nnc3sc(-c4cccc(Cl)c4)nn23)cc1
12.5 (≈ 29.7 µM)	CS(=O)(=O)c1ccc(OCc2nnc3sc(-c4ccccc4Cl)nn23)cc1
6.25 (≈ 15.5 µM)	CSc1ccc(OCc2nnc3n2N=C(c2ccc(Cl)cc2)CS3)cc1
25 (≈ 65 µM)	CCSc1ccc(OCc2nnc3sc(-c4ccccc4O)nn23)cc1

What follows are compounds tested on Aspergillus flavus (assay: Antifungal activity against Aspergillus flavus NCIM 524). Details: not given.
Type: functional
In short: as §1

Structure (SMILES)	inhibition zone (IZ) [mm]
CS(=O)(=O)c1ccc(OCc2nnc3sc(-c4cccc(Cl)c4)nn23)cc1	11
CS(=O)(=O)c1ccc(OCc2nnc3sc(-c4ccccc4Cl)nn23)cc1	11
CSc1ccc(OCc2nnc3n2N=C(c2ccc(Cl)cc2)CS3)cc1	16
CCSc1ccc(OCc2nnc3sc(-c4ccccc4O)nn23)cc1	<10

Same assay, conditions: Aspergillus flavus, NCIM 524

MIC [µg/mL]	Structure (SMILES)
12.5 (≈ 29.7 µM)	CS(=O)(=O)c1ccc(OCc2nnc3sc(-c4cccc(Cl)c4)nn23)cc1
12.5 (≈ 29.7 µM)	CS(=O)(=O)c1ccc(OCc2nnc3sc(-c4ccccc4Cl)nn23)cc1
6.25 (≈ 15.5 µM)	CSc1ccc(OCc2nnc3n2N=C(c2ccc(Cl)cc2)CS3)cc1
25 (≈ 65 µM)	CCSc1ccc(OCc2nnc3sc(-c4ccccc4O)nn23)cc1

The compounds below were run on Klebsiella pneumoniae (assay: Antibacterial activity against Klebsiella pneumoniae). Details: not given.
Type: functional
In short: as §2

Structure (SMILES)	inhibition zone (IZ) [mm]
CS(=O)(=O)c1ccc(OCc2nnc3sc(-c4cccc(Cl)c4)nn23)cc1	11
CS(=O)(=O)c1ccc(OCc2nnc3sc(-c4ccccc4Cl)nn23)cc1	11
CSc1ccc(OCc2nnc3n2N=C(c2ccc(Cl)cc2)CS3)cc1	16
CCSc1ccc(OCc2nnc3sc(-c4ccccc4O)nn23)cc1	<10

Same assay, conditions: Klebsiella pneumoniae

MIC [µg/mL]	Structure (SMILES)
12.5 (≈ 29.7 µM)	CS(=O)(=O)c1ccc(OCc2nnc3sc(-c4cccc(Cl)c4)nn23)cc1
12.5 (≈ 29.7 µM)	CS(=O)(=O)c1ccc(OCc2nnc3sc(-c4ccccc4Cl)nn23)cc1
6.25 (≈ 15.5 µM)	CSc1ccc(OCc2nnc3n2N=C(c2ccc(Cl)cc2)CS3)cc1
25 (≈ 65 µM)	CCSc1ccc(OCc2nnc3sc(-c4ccccc4O)nn23)cc1

These compounds were tested on Escherichia coli (assay: Antibacterial activity against Escherichia coli ATCC 25922). Details: not given.
Type: functional
In short: as §2

Structure (SMILES)	inhibition zone (IZ) [mm]
CS(=O)(=O)c1ccc(OCc2nnc3sc(-c4cccc(Cl)c4)nn23)cc1	11
CS(=O)(=O)c1ccc(OCc2nnc3sc(-c4ccccc4Cl)nn23)cc1	11
CSc1ccc(OCc2nnc3n2N=C(c2ccc(Cl)cc2)CS3)cc1	16
CCSc1ccc(OCc2nnc3sc(-c4ccccc4O)nn23)cc1	<10

Same assay, conditions: Escherichia coli, ATCC 25922

MIC [µg/mL]	Structure (SMILES)
12.5 (≈ 29.7 µM)	CS(=O)(=O)c1ccc(OCc2nnc3sc(-c4cccc(Cl)c4)nn23)cc1
12.5 (≈ 29.7 µM)	CS(=O)(=O)c1ccc(OCc2nnc3sc(-c4ccccc4Cl)nn23)cc1
6.25 (≈ 15.5 µM)	CSc1ccc(OCc2nnc3n2N=C(c2ccc(Cl)cc2)CS3)cc1
25 (≈ 65 µM)	CCSc1ccc(OCc2nnc3sc(-c4ccccc4O)nn23)cc1

Each compound was assayed on Pseudomonas aeruginosa (assay: Antibacterial activity against Pseudomonas aeruginosa ATCC 27853). Details: not given.
Type: functional
In short: as §2

Structure (SMILES)	inhibition zone (IZ) [mm]
CS(=O)(=O)c1ccc(OCc2nnc3sc(-c4cccc(Cl)c4)nn23)cc1	11
CS(=O)(=O)c1ccc(OCc2nnc3sc(-c4ccccc4Cl)nn23)cc1	11
CSc1ccc(OCc2nnc3n2N=C(c2ccc(Cl)cc2)CS3)cc1	16
CCSc1ccc(OCc2nnc3sc(-c4ccccc4O)nn23)cc1	<10

Same assay, conditions: Pseudomonas aeruginosa, ATCC 27853

MIC [µg/mL]	Structure (SMILES)
12.5 (≈ 29.7 µM)	CS(=O)(=O)c1ccc(OCc2nnc3sc(-c4cccc(Cl)c4)nn23)cc1
12.5 (≈ 29.7 µM)	CS(=O)(=O)c1ccc(OCc2nnc3sc(-c4ccccc4Cl)nn23)cc1
6.25 (≈ 15.5 µM)	CSc1ccc(OCc2nnc3n2N=C(c2ccc(Cl)cc2)CS3)cc1
25 (≈ 65 µM)	CCSc1ccc(OCc2nnc3sc(-c4ccccc4O)nn23)cc1

These compounds were tested on Trichophyton benhamiae (assay: Antifungal activity against Trichophyton mentagrophytes). Details: not given.
Type: functional, Arthroderma benhamiae
In short: as §1

Structure (SMILES)	inhibition zone (IZ) [mm]
CS(=O)(=O)c1ccc(OCc2nnc3sc(-c4cccc(Cl)c4)nn23)cc1	11
CS(=O)(=O)c1ccc(OCc2nnc3sc(-c4ccccc4Cl)nn23)cc1	11
CSc1ccc(OCc2nnc3n2N=C(c2ccc(Cl)cc2)CS3)cc1	16
CCSc1ccc(OCc2nnc3sc(-c4ccccc4O)nn23)cc1	<10

Same assay, conditions: Trichophyton benhamiae

MIC [µg/mL]	Structure (SMILES)
12.5 (≈ 29.7 µM)	CS(=O)(=O)c1ccc(OCc2nnc3sc(-c4cccc(Cl)c4)nn23)cc1
12.5 (≈ 29.7 µM)	CS(=O)(=O)c1ccc(OCc2nnc3sc(-c4ccccc4Cl)nn23)cc1
6.25 (≈ 15.5 µM)	CSc1ccc(OCc2nnc3n2N=C(c2ccc(Cl)cc2)CS3)cc1
25 (≈ 65 µM)	CCSc1ccc(OCc2nnc3sc(-c4ccccc4O)nn23)cc1

Reference: ChEMBL document CHEMBL1143805, “Synthesis and antimicrobial activities of some novel 1,2,4-triazolo[3,4-b]-1,3,4-thiadiazoles and 1,2,4-triazolo[3,4-b]-1,3,4-thiadiazines carrying thioalkyl and sulphonyl phenoxy moieties” (2007)
